Published values from different studies.
Compare with care: the assays were run in different laboratories.
FGR: Tyrosine-protein kinase Fgr (FGR, Homo sapiens, UniProt P09769)
MPO: Myeloperoxidase (MPO, Homo sapiens, UniProt P05164)
SLC6A2: Sodium-dependent noradrenaline transporter (SLC6A2, Homo sapiens, UniProt P23975)

CCCCC(=O)Nc1ccc(-c2ccc3ncn(CCC)c(=O)c3c2)cn1
remaining binding (FGR; binding, competition with immobilised ligand; 0.5 µM): 100%

CC(C)OCCn1c(=S)[nH]c(=O)c2[nH]ccc21
remaining activity (MPO; enzyme activity, inhibitor; 0.68 µM): 27.6%

CNC(=O)[C@@]12C[C@@H]1[C@@H](n1cnc3c(Nc4ccccc4)nc(C#Cc4ccc(Cl)s4)nc31)[C@H](O)[C@@H]2O
inhibition (SLC6A2; ligand displacement, radioligand; 10 µM): 77%

Cc1cc(O)c(-c2ccc([C@@H](C)CN(C)C)cc2)c2c1[nH]c(=O)c1sccc12
inhibition (STE20/SPS1-related proline-alanine-rich protein kinase (STK39, Homo sapiens, UniProt Q9UEW8); enzyme activity, inhibitor; 0.1 µM): 13.6%

C1=C/COCc2cc(ccc2OCCN2CCCC2)Nc2nccc(n2)-c2cccc(c2)COC/1
remaining signal (FGR; cell-free assay; 0.1 µM): 96%

N#CC[C@@]12C[C@@H]1[C@@H](n1cnc3c(NCCCCCc4ccccc4)nc(I)nc31)[C@H](O)[C@@H]2O
inhibition (SLC6A2; ligand displacement, radioligand; 10 µM): 4%

CC(=O)N[C@@H](C)c1cc(Cl)ccc1C1CCN(C(=O)[C@@H]2CN(C(C)(C)C)C[C@H]2c2ccc(F)cc2F)CC1
Emax (Melanocortin receptor 4 (MC4R, Homo sapiens, UniProt P32245); cAMP, agonist): 104%

COc1ccc2oc(-c3ccc4nc(N)oc4c3)c/c(=N\c3ccccc3NC(=O)CCN)c2c1
remaining binding (Fibroblast growth factor receptor 1 (FGFR1, Homo sapiens, UniProt P11362); binding; 1 µM): 94%

CNc1nc(C#Cc2ccc(Cl)s2)nc2c1ncn2[C@H]1[C@H](O)[C@H](O)[C@]2(CC#N)C[C@H]12
inhibition (SLC6A2; transporter uptake, inhibitor, radiometric; HEK293; 10 µM): 16%

COc1ccc(Cl)cc1-c1cc(=O)[nH]c(=S)n1CC(N)=O
inhibition (MPO; enzyme activity, inhibitor, fluorescence; 0.5556 µM): 87.6%

N#CC[C@@]12C[C@@H]1[C@@H](n1cnc3c(NCc4cccc(Cl)c4)nc(C#Cc4ccc(Cl)s4)nc31)[C@H](O)[C@@H]2O
inhibition (SLC6A2; ligand displacement, radioligand; 10 µM): 76%

NC/C(=C\F)COc1cccc(Cn2c(=S)[nH]c(=O)c3[nH]cnc32)c1
inhibition (MPO; enzyme activity, inhibitor, fluorescence; 0.3333 µM): 98.5%
